Data taken from publication PMC3786204 (Journal of immunology (Baltimore, Md. : 1950), 2013).

Columns and labels:
Type in all cases: cell-based, human
DENV3 specific CTL = experiment: Surface CD8 expression on DENV3 epitope specific CTL; settings: CTL primed against DENV3 NS3 399–407 KLNDWDFVV
In short: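 CD8+ T cells were negatively selected from HIV-1-seronegative HLA-A*0201 donors and plated at 7.5×10^5/well. They were primed with DENV3 epitope-pulsed αDC1 (7.5×10^4/well) plus γ-irradiated J558-CD40L cells (5×10^4/well). rhIL-2 (50 IU/ml), rhIL-7 (10 ng/ml) and rhIL-15 (1 ng/ml) were added at day 4. CTL were tested against serotype-variant peptides, with CD8 read by flow cytometry.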

[1] = tested on: HIV-1 p24 Gag151–159 specific CTL; experiment: Surface CD8 expression on peptide reactive CTL; settings: TLN9-specific CTL, gated on IFN-γ producing cells; CTL lines from 5 donors
In short: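 CTL lines were primed in vitro from 5 HIV-1-naïve donors and maintained with IL-2 (200 IU/ml) and IL-7 (10 ng/ml). They were restimulated with peptide variants and assessed by intracellular cytokine staining with anti-CD28/CD49d and Golgistop/Golgiplug. CD8 MFI was read on IFN-γ-producing cells by multiparameter flow cytometry. Statistics used one-way ANOVA with Tukey post hoc test.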

[2] = tested on: autologous pre-activated CD4+ T cells; experiment: CTL cytotoxicity against peptide-pulsed CD4+ T cell targets; settings: targets pulsed with 1 μg/mL peptide, 18h co-culture
In short: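 Targets: PBMC activated 5 days with PHA (1μg/ml) and rIL-2 (100 IU/ml), then CD4+ cells negatively selected, pulsed 1 h with 1μg/mL peptide and washed. Co-cultured with CTL 18h at 37°C at CTL:target 3:1, 1:1, 0.3:1 and 0:1. Stained for CD4/CD8, fixed/permeabilized, 7-AAD 20 min at 37°C. Linear 7-AAD on singlet CD4+ events scored G1, S/G2 and sub-G1 fractions. 4 experiments.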

autologous iDC [3] = experiment: 4 h 51Cr-release cytotoxicity assay; settings: 1 μg/ml peptide, TLN9-specific CTL
In short: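 Targets were autologous iDC, generated by culturing monocytes 5–7 days in IMDM with 10% FBS, GM-CSF and IL-4 (both 1000 IU/ml), then peptide-pulsed. Effectors were CTL primed in vitro from CD8+ T cells of HIV-1-seronegative HLA-A*0201 donors, using peptide-pulsed αDC1. Lysis was read by standard 4 h 51Cr release.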

iDC = experiment: Microscopy of iDC:CTL co-cultures; settings: 24 h co-culture, light microscopy
In short: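 CTL (2×10^5 cells/well) were added to day-5 autologous iDC cultures with 1 μg/ml irrelevant, priming or variant 9mer peptide. Co-cultures were examined by light microscopy after 24h. For SEM, cells grew on glass coverslips removed at 24h, fixed in 2.5% glutaraldehyde in PBS and post-fixed in 1% aqueous osmium tetroxide.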

[4] = tested on: Gag77–85 reactive CTL from HIV-1 positive donor; experiment: Surface CD8 expression on memory CTL expanded from HIV-1 positive donor PBMC; settings: CTL expanded from PBMC 6 months post seroconversion
autologous iDC [5] = experiment: Flow cytometry viability and recovery of iDC in CTL:DC co-cultures; settings: CTL and iDC co-culture, 6h, 3:1 CTL:DC
In short: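 CTL were added to day-5 autologous iDC for 6h at 3:1 (CTL:DC). Cultures had no peptide, irrelevant control, priming or variant peptide; titration used decreasing cognate peptide down to .001 μg/ml. Cell loss came from recovered cell-type ratios gated by light scatter and CD3 (T cells) or CD86 (DC). Viability of DC-gated events used LIVE/DEAD Aqua. Three experiments, ± standard error.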

DC [6] = experiment: DC maturation, surface CD86 by flow cytometry; settings: 48h; for Effect on CTL-induced DC maturation (CD86 enhancement): PLN9 expressing DC + CTL, sTNF-R1 0.1 μg/ml, sIFNγ-R1 1 μg/ml
In short: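 Day 5 autologous immature DC were co-cultured for 48h with TLN9-specific CTL (2×10^5 cells/well) plus variant peptide PLN9 (1 μg/ml), with or without blockers sTNF-RI (0.1 μg/ml) or IFNγ-R1 (1 μg/ml). Controls were TNF-α (50 ng/ml)-matured DC and peptide-exposed DC without CTL. DC surface CD86 was measured by flow cytometry.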

DC [7] = experiment: DC IL-12p70 producing capacity after CD40L stimulation; settings: exogenous TNF-α 50 ng/ml, 48h, then CD40L stimulation

KLNDWDFVV [reference compound]
CD8 expression on reactive CTL (DENV3 specific CTL): down-regulation of CD8

KLTDWDFVV
CD8 expression on reactive CTL (DENV3 specific CTL): CD8 expression was maintained

PLNAWVKVV [PLN9]
Surface expression of CD8 on peptide reactive CTL [1]: maintained
Killing of peptide-labeled CD4+ T cell targets by TLN9-specific CTL [2]: not effectively killed
CTL lytic activity against peptide-labeled iDC (autologous iDC [3]): dramatically reduced
DC morphology / survival in co-culture with CTL (iDC): pronounced webbed network of long cellular extensions

RTNDWDFVV
CD8 expression on reactive CTL (DENV3 specific CTL): CD8 expression was maintained

SLFNTVATL
CD8 expression on reactive CTL [4]: down-regulation occurred

TLNAWVKVV [TLN9]
Surface expression of CD8 on peptide reactive CTL [1]: decreased
CTL lytic activity against peptide-labeled iDC (autologous iDC [3]): showed lytic activity
Peptide concentration at which a substantial drop in killing occurs (autologous iDC [5]): .001 µg/mL
DC morphology / survival in co-culture with CTL (iDC): failed to survive

TNF-α
CD86 expression of DC matured with the factor (DC [6]; exogenous TNF-α 50 ng/ml): high levels of CD86
IL-12p70 producing ability of DC matured with the factor (DC [7]): curtailed

B1: sTNF-rec1: Human soluble TNF receptor I, TNF-α blocker (protein, UniProt P19438 30-211, looked up)
extracellular domain: LVPHLGDREKRDSVCPQGKYIHPQNNSICCTKCHKGTYLYNDCPGPGQDTDCRECESGSFTASENHLRHCLSCSKCRKEMGQVEISSCTVDRDTVCGCRKNQYRHYWSENLFQCFNCSLCLNGTVHLSCQEKQNTVCTCHAGFFLRENECVSCSNCKKSLECTKLCLPQIENVKGTEDSGTT
modifications: extracellular domain
Effect on CTL-induced DC maturation (CD86 enhancement) (DC [6]): partially reduced

B2: sIFNγ-rec1: soluble IFN-γ receptor 1, IFN-γ blocker (protein, UniProt P15260 18-245, looked up)
extracellular domain: EMGTADLGPSSVPTPTNVTIESYNMNPIVYWEYQIMPQVPVFTVEVKNYGVKNSEWIDACINISHHYCNISDHVGDPSNSLWVRVKARVGQKESAYAKSEEFAVCRDGKIGPPKLDIRKEEKQIMIDIFHPSVFVNGDEQEVDYDPETTCYIRVYNVYVRMNGSEIQYKILTQKEDDCDEIQCQLAIPVSSLNSQYCVSAEGVLHVWGVTTEKSKEVCITIFNSSIKG
modifications: extracellular domain
Effect on CTL-induced DC maturation (CD86 enhancement) (DC [6]): did not inhibit
